Most compounds without a hit are left out; they make up all but 4% or so of the library.
NTR1 agonist = agonists of human NTR1, primary screen, imaging, U2OS cells, beta-arrestin-GFP, high content. NTR1-U2OS beta-arrestin-GFP spot imaging, agonist mode. activation, % at 20 µM. 330,000 tested, 0.17% active;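 active = activation at or above 40% of the spot to cytoplasm intensity ratio, with at least 20 cells analyzed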
Target sequence (P30989 whole entry, looked up): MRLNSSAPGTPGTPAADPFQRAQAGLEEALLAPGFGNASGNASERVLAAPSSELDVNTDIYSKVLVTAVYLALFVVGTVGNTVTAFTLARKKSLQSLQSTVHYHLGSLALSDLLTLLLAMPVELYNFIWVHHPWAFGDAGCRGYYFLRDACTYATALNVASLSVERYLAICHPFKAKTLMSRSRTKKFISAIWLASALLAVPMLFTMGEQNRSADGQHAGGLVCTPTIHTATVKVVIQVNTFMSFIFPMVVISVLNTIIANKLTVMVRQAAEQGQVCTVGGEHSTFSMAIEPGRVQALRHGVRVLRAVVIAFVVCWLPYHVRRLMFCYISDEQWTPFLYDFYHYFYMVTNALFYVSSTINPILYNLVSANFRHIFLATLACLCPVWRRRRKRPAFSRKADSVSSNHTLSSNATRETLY
CHO parental Ca = ATP-evoked calcium signal inhibitors, parental CHO, primary screen, counter-screen for OX1R antagonist project, cell-based, fluorescence, Fluo-8 calcium dye; inhibition, % at 5.6 µM; AID 463079, 2010; parental CHO-K1, ATP-induced calcium, Fluo-8 fluorescence; 330,000 tested, 0.63% active;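 active = inhibition above that plate's mean sample inhibition plus 3 SD, cut at about 26% in these data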
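Measured by: calcium-sensitive Fluo-8 fluorescence / Test system: CHO parental line / Controls: ATP-challenged DMSO wells low, unchallenged DMSO wells high / Measure: % inhibition / Compound: single nominal dose of 5.6 µM per compound / Replicates: single well per compound, no replicates / Reagent: ATP as calcium-mobilizing challenge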
TAAR1 agonist = human TAAR1 agonists, primary screen, Fluo-8 calcium fluorescence, CHO RD-HGA16 cells; vehicle wells 0%, saturating PEA agonist 100%; activation, % at 3 µM; 360,000 tested, 0.99% active;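 active = activation above the mean activation of all test compounds in the run plus 3 SD, cut at about 38% in these data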
Target sequence (Q96RJ0 whole entry, looked up): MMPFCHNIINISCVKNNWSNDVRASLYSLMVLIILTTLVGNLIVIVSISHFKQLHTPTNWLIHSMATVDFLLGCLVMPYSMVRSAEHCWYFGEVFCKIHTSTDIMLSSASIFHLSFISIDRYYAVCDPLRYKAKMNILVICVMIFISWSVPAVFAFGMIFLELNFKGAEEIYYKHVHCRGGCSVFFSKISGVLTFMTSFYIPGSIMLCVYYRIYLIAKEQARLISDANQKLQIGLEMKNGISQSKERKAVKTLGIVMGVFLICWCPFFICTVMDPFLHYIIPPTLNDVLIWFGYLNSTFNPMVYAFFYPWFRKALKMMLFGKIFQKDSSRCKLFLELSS
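System: CHO-derived RD-HGA16 cells with stable Gα16 and human TAAR1. Times: 17-24 h plating, Fluo-8 75 min 37 °C, 30 min RT. Measured by: calcium-sensitive Fluo-8 signal, excitation 470-495, emission 515-575 nm. Read-out basis: % activation relative to PEA EC100 response. Control set: DMSO and PEA EC100. Repeats: no replicates (n 1).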
TAAR1 antag = human TAAR1 antagonists, primary screen, Fluo-8 calcium fluorescence, CHO RD-HGA16 cells; 360,000 tested, 1.5% active; inhibition, % at 3 µM; AID 624466, 2012; antagonist;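 active = inhibition above a per-plate cutoff, the mean inhibition of test compounds on that plate plus 3 SD, cut at about 49% in these data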
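Test system: hTAAR1-expressing CHO RD-HGA16 cells, Gα16-coupled; Probe or stimulus: EC80 β-phenethylamine stimulus; Compound dosing: single nominal final test compound concentration of 3 µM; Timing: 140 s kinetic read after compound, 140 s after agonist; Signal: Fluo-8 calcium-sensitive fluorescence; Measure: % inhibition of agonist calcium response; Controls: DMSO and EC80 PEA controls.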
OX1R antag-1 = antagonists of human orexin 1 receptor (OX1R); Orexin/Hypocretin receptor type 1 (Homo sapiens), O43613; OX1R-expressing cells, FRET antagonist read-out; inhibition, % at 6.6 µM; 330,000 tested, 1.8% active; in the data active = inhibition mostly above about 38%, no sharp cut-off; inactive = mostly below about 40%
OX1R antag-2 = OX1R (HCRTR1) antagonists, primary screen, fluorescence, CHO/OX1R cells, Fluo-8 calcium, orexin A | Orexin/Hypocretin receptor type 1 (Homo sapiens), O43613 | Fluo-8 calcium fluorescence | inhibition, % at 5 µM | 330,000 tested, 0.43% active | AID 434989, 2010;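 active = inhibition above its plate's threshold, mean inhibition of all tested compounds on the plate plus 3 SD, cut at about 37% in these data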
TAAR1 nonsel count = nonselective antagonists in TAAR1 counter-screen cells, counter-screen for hTAAR1 antagonist project, cell-based, fluorescence, calcium. shares compounds with TAAR1 antag. counterscreen cell line, antagonist mode. inhibition, % at 3 µM. 2,400 tested, 77% active. AID 651780, 2012; in the data active = inhibition above about 22%;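 note: CHO-Ga16 host cells stimulated with ATP at an EC80 level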
TAAR1 ant conf = human TAAR1 antagonists, retest of hits, confirmation, cell-based, fluorescence; shares compounds with TAAR1 antag; TAAR1-expressing cells, fluorescence antagonist read-out; inhibition, % at 3 µM; 2,400 tested, 40% active; AID 651785, 2012; in the data active = inhibition above about 49%;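 note: CHO-Ga16 host cells challenged with agonist PEA near its EC80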
Ga16 ag counter = calcium activation in Ga16-expressing cells, counter-screen for TAAR1 antagonist project, cell-based, fluorescence | shares compounds with TAAR1 antag | 2,400 tested, 18% active | agonist counterscreen | activation, % at 3 µM; in the data active = activation above about 12%
TAAR1 ag count = TAAR1 activation by candidate antagonists – cell-based, fluorescence, counter-screen for TAAR1 antagonist project. 2,400 tested, 2% active. activation, % at 3 µM. hTAAR1 cell line, agonist mode. shares compounds with TAAR1 antag; in the data active = activation above about 37%;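 note: CHO cells stably expressing TAAR1 with calcium dye readout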
Large screens that a line does not name were inactive (follow-up assays come after a bar, where shown).

O=C(Nc1nc(-c2ccc(F)c(F)c2)cs1)c1ccc(OCC2CCCO2)cc1 (stereo unspecified)	TAAR1 antag 54 | TAAR1 nonsel count 33 | TAAR1 ant conf inactive | Ga16 ag counter inactive | TAAR1 ag count inactive
C=CCN1C(c2ccc(Br)cc2)=CS/C1=C(\C#N)c1nnc(N2CCOCC2)n1-c1ccccc1	TAAR1 antag 58 (no result: NTR1 agonist, CHO parental Ca, OX1R antag-1, OX1R antag-2) | TAAR1 nonsel count 24 | TAAR1 ant conf inactive | Ga16 ag counter inactive | TAAR1 ag count inactive
COc1cc(C(=O)N/N=C/c2cc([N+](=O)[O-])cs2)cc(OC)c1OC	TAAR1 antag 102 | TAAR1 nonsel count inactive | TAAR1 ant conf inactive | Ga16 ag counter inactive | TAAR1 ag count inactive
CN(C)CCN(C)C1CN(C2CCCC2)S(=O)(=O)C1 (stereo unspecified)	none (no result: NTR1 agonist, CHO parental Ca, OX1R antag-1, OX1R antag-2)
O=C(CSc1ccc2ccccc2c1)NCCc1ccc(O)c(O)c1	none
O=C(NCCc1ccc(F)cc1)c1cccc(NC(=O)c2ccccc2)c1	TAAR1 antag 61 | TAAR1 nonsel count 33 | TAAR1 ant conf 51 | Ga16 ag counter inactive | TAAR1 ag count inactive
CC1(C)CC(N=c2cc(-c3ccccc3)oc3ccc(Cl)cc23)CC(C)(C)N1	none (no result: NTR1 agonist, CHO parental Ca, OX1R antag-1, OX1R antag-2)
COc1ccc(CCNC(=O)CC(=O)N/N=C/c2ccc(C(=O)O)cc2)cc1OC	none
O=C(CN1CCN(Cc2ccccc2)CC1)Nc1ccc([N+](=O)[O-])cc1C(=O)Nc1ccccc1F	TAAR1 antag 58 | TAAR1 nonsel count 29 | TAAR1 ant conf 51 | Ga16 ag counter inactive | TAAR1 ag count inactive
CCOc1ccc2[nH]c(=O)c(CN(Cc3nnnn3Cc3ccco3)C3CCCCC3)cc2c1	TAAR1 antag 54 | TAAR1 nonsel count 28 | TAAR1 ant conf 58 | Ga16 ag counter inactive | TAAR1 ag count inactive
Cc1c(-n2c(O)c(C3=c4ccccc4=NC3=O)sc2=O)c(=O)n(-c2ccccc2)n1C	none
COc1ccc(CCNC(=O)c2nn(C)c3c2CS(=O)(=O)c2ccccc2-3)c(OC)c1	none
CCOC(=O)c1sc(Nc2ccccc2)nc1C	none
COc1ccc(CN2CCNC(=O)C2CC(=O)NCCc2nc(C)c3c(n2)CCC3)cc1C (stereo unspecified)	none
Cc1ccc(Nc2nc(-c3cccnc3)nc3ccccc23)cc1	TAAR1 antag 56.2 | TAAR1 nonsel count inactive | TAAR1 ant conf inactive | Ga16 ag counter inactive | TAAR1 ag count inactive
CCOC(=O)/C(C#N)=C1/C=Nc2ccccc2N1	none
Oc1ccccc1N1CCN(C(=S)Nc2ccc(SC(F)F)cc2)CC1	TAAR1 antag 83 | TAAR1 nonsel count 42 | TAAR1 ant conf 55 | Ga16 ag counter 14 | TAAR1 ag count inactive
O=C(c1ccc(Br)o1)N(Cc1ccccc1)Cc1ccccc1	TAAR1 antag 49.8 | TAAR1 nonsel count inactive | TAAR1 ant conf inactive | Ga16 ag counter inactive | TAAR1 ag count inactive
COc1ccccc1OCC(=O)Nc1ccncc1	none
CCN(CC)C(=O)c1cccc(-c2csc(C(C)(O)c3ccc(OC)cc3)n2)c1 (stereo unspecified)	TAAR1 antag 86.2 (no result: NTR1 agonist, CHO parental Ca, OX1R antag-1, OX1R antag-2) | TAAR1 nonsel count 39.8 | TAAR1 ant conf 60.4 | Ga16 ag counter 14.9 | TAAR1 ag count inactive
Cc1ccc2c(c1)N(CC(=O)N1CCCC1)C(=O)CO2	none
COC(=O)[C@]12CCCCC=C1N(Cc1cccc3ccccc13)C(=O)[C@H](CC(=O)N1CCCCC1)C2	TAAR1 antag 62 (no result: NTR1 agonist, CHO parental Ca, OX1R antag-1, OX1R antag-2) | TAAR1 nonsel count 22 | TAAR1 ant conf inactive | Ga16 ag counter inactive | TAAR1 ag count inactive
COc1ccccc1NC(=O)c1ccc(NC(=O)COC(=O)C2(C)CC2(Cl)Cl)cc1 (stereo unspecified)	TAAR1 antag 63 | TAAR1 nonsel count 29 | TAAR1 ant conf 61 | Ga16 ag counter inactive | TAAR1 ag count inactive
COc1ccc(CCNc2oc(COc3ccccc3F)nc2C#N)cc1	TAAR1 antag 65 | TAAR1 nonsel count 29 | TAAR1 ant conf 52 | Ga16 ag counter inactive | TAAR1 ag count inactive
CCN1CCC(N2CCN(c3ccccc3OC)CC2)CC1	none
Cc1ccc(-c2cc(-c3ccc(F)cc3)c(C#N)c(N)n2)o1	TAAR1 antag 57 | TAAR1 nonsel count inactive | TAAR1 ant conf inactive | Ga16 ag counter inactive | TAAR1 ag count inactive
O=C(COc1ccc(Cl)cc1)Nc1ccc(N2CCN(C(=O)c3ccco3)CC2)cc1	TAAR1 antag 80 | TAAR1 nonsel count 42 | TAAR1 ant conf inactive | Ga16 ag counter 12 | TAAR1 ag count inactive
CC(C)(C)OC(=O)C[C@@H]1C/C=C\C[C@H](CC(=O)N[C@H](CO)Cc2ccccc2)C(=O)N[C@@H](Cc2ccccc2)COC1=O	TAAR1 antag 58.6 | TAAR1 nonsel count 28.3 | TAAR1 ant conf inactive | Ga16 ag counter inactive | TAAR1 ag count inactive
CCCN(CCC)Cc1c(C(=O)N/N=C/c2cccs2)nnn1-c1nonc1N	none
COc1ccccc1N1CCN(Cc2cc(=O)c(OCC(=O)NC3CCCC3)co2)CC1	none
N#C/C(=C\Nc1ccc2c(c1)OCCO2)C(=O)NCc1ccco1	none
COC(=O)c1ccccc1NC(=O)COC(=O)/C=C/c1cccs1	TAAR1 antag 60 | TAAR1 nonsel count inactive | TAAR1 ant conf inactive | Ga16 ag counter inactive | TAAR1 ag count inactive
COc1ccc(N2CCN(CC(=O)Nc3ccccc3C(=O)NC(C)c3ccccc3)CC2)cc1 (stereo unspecified)	TAAR1 antag 61 (no result: NTR1 agonist, CHO parental Ca, OX1R antag-1, OX1R antag-2) | TAAR1 nonsel count inactive | TAAR1 ant conf inactive | Ga16 ag counter inactive | TAAR1 ag count inactive

Compound activity from PubChem.
